From ChEMBL document CHEMBL4715713, “Novel anticancer oridonin derivatives possessing a diazen-1-ium-1,2-diolate nitric oxide donor moiety: Design, synthesis, biological evaluation and nitric oxide release studies” (Bioorg Med Chem Lett, 2016)
Structures can show the parent of a compound that is named as a salt.

What was measured:
[1] = tested on: Bel-7402; assay: Antiproliferative activity against human Bel-7402 cells assessed as reduction in cell viability at 1 uM incubated for 72 hrs by MTT assay relative to control; type: functional
[2] = tested on: Bel-7402; assay: Antiproliferative activity against human Bel-7402 cells assessed as reduction in cell viability at 10 uM incubated for 72 hrs by MTT assay relative to control; type: functional
[3] = tested on: Bel-7402; assay: Antiproliferative activity against human Bel-7402 cells assessed as reduction in cell viability incubated for 72 hrs by MTT assay; type: functional, cell-based; conditions: Bel-7402, 72 h
Procedure, shortened: (§1)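 Cells were exposed to a range of test concentrations for 72 h and viability was read by MTT. IC50 values were taken from the concentration-response data, and means ± SD are from n = 3.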

[4] = Prodrug release in human Bel-7402 cells assessed as NO release by measuring increase in nitrite/nitrate production at 50 uM measured upto 24 hrs by Griess reagent based assay; type: ADME, cell-based; conditions: bel-7402, 24 h
Procedure, shortened: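 Bel-7402 cells were seeded at 15,000/mL and treated in triplicate with each compound at 50 µM for varying times. Nitrate/nitrite in the cell lysates was determined by the Griess assay. Values are the mean of three independent experiments.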

[5] = tested on: Bel-7402; assay: Antiproliferative activity against human Bel-7402 cells assessed as reduction in cell viability incubated for 72 hrs in presence of O2-Chloromethyl-1-( morpholin -1-yl)diazen-1-ium-1,2-diolate by MTT assay; type: functional, cell-based; conditions: Bel-7402, 72 h
[6] = tested on: A549; assay: Antiproliferative activity against human A549 cells assessed as reduction in cell viability incubated for 72 hrs by MTT assay; type: functional, cell-based; conditions: A549, 72 h; procedure, shortened: as §1
[7] = tested on: HepG2; assay: Antiproliferative activity against human HepG2 cells assessed as reduction in cell viability incubated for 72 hrs by MTT assay; type: functional, cell-based; conditions: HepG2, 72 h; procedure, shortened: as §1
[8] = tested on: HeLa; assay: Antiproliferative activity against human HeLa cells assessed as reduction in cell viability incubated for 72 hrs by MTT assay; type: functional, cell-based; procedure, shortened: as §1
[9] = tested on: K562; assay: Antiproliferative activity against human K562 cells assessed as reduction in cell viability incubated for 72 hrs by MTT assay; type: functional, cell-based; conditions: K562, 72 h; procedure, shortened: as §1
[10] = tested on: Bel-7402; assay: Induction of apoptosis in human Bel-7402 cells assessed as apoptotic cells at 2.5 uM incubated for 36 hrs by Annexin V-FITC and PI staining based flow cytometry analysis (reference value: 6.20%); type: functional
[11] = tested on: Bel-7402; assay: Induction of cell cycle arrest in human Bel-7402 cells assessed as accumulation in G1 phase at 0.625 uM incubated for 36 hrs by PI staining based flow cytometry analysis (reference value: 74.01 %); type: functional
[12] = tested on: Bel-7402; assay: Induction of cell cycle arrest in human Bel-7402 cells assessed as accumulation in G2 phase at 0.625 uM incubated for 36 hrs by PI staining based flow cytometry analysis (reference value: 6.31 %); type: functional
[13] = tested on: Bel-7402; assay: Induction of cell cycle arrest in human Bel-7402 cells assessed as accumulation in S phase at 0.625 uM incubated for 36 hrs by PI staining based flow cytometry analysis (reference value: 19.68 %); type: functional
[14] = tested on: Bel-7402; assay: Induction of cell cycle arrest in human Bel-7402 cells assessed as accumulation in G1 phase at 1.25 uM incubated for 36 hrs by PI staining based flow cytometry analysis (reference value: 74.01 %); type: functional
[15] = tested on: Bel-7402; assay: Induction of cell cycle arrest in human Bel-7402 cells assessed as accumulation in G2 phase at 1.25 uM incubated for 36 hrs by PI staining based flow cytometry analysis (reference value: 6.31 %); type: functional
[16] = tested on: Bel-7402; assay: Induction of cell cycle arrest in human Bel-7402 cells assessed as accumulation in S phase at 1.25 uM incubated for 36 hrs by PI staining based flow cytometry analysis (reference value: 19.68 %); type: functional
[17] = tested on: Bel-7402; assay: Induction of cell cycle arrest in human Bel-7402 cells assessed as accumulation in G1 phase at 2.5 uM incubated for 36 hrs by PI staining based flow cytometry analysis (reference value: 74.01 %); type: functional
[18] = tested on: Bel-7402; assay: Induction of cell cycle arrest in human Bel-7402 cells assessed as accumulation in G2 phase at 2.5 uM incubated for 36 hrs by PI staining based flow cytometry analysis (reference value: 6.31 %); type: functional
[19] = tested on: Bel-7402; assay: Induction of cell cycle arrest in human Bel-7402 cells assessed as accumulation in S phase at 2.5 uM incubated for 36 hrs by PI staining based flow cytometry analysis (reference value: 19.68 %); type: functional
[20] = tested on: Bel-7402; assay: Induction of cell cycle arrest in human Bel-7402 cells assessed as increase in accumulation in S phase incubated for 36 hrs by PI staining based flow cytometry analysis; type: functional; conditions: dose 0.625-2.5 µM

IC50 [3] | Drug metabolism [4] | Structure (SMILES) | inhibition at 1 µM [1] | inhibition at 10 µM [2] | also measured
2.53 µM |  | C=C1C(=O)[C@]23[C@H](OC(=O)CCCC(=O)OCO/N=[N+](\[O-])N4CCOCC4)[C@H]1CC[C@H]2[C@@]12CO[C@@]3(O)[C@@H](O)[C@@H]1C(C)(C)CC[C@@H]2O | 83.8% | 92.7% | 
3.03 µM |  | C=C1C(=O)[C@]23[C@H](OC(=O)CCC(=O)OCO/N=[N+](\[O-])N4CCOCC4)[C@H]1CC[C@H]2[C@@]12CO[C@@]3(O)[C@@H](O)[C@@H]1C(C)(C)CC[C@@H]2OC(C)=O | 85.8% | 94.5% | 
7.12 µM |  | C=C1C(=O)[C@]23[C@H](O)[C@H]1CC[C@H]2[C@@]12CO[C@]3(O)[C@@H](O)[C@@H]1C(C)(C)CC[C@@H]2O [ORIDONIN] | 29.9% | 93.6% | 
2.75 µM | Metabolite_Detected | C=C1C(=O)[C@]23[C@H](OC(=O)CCC(=O)OCO/N=[N+](\[O-])N4CCOCC4)[C@H]1CC[C@H]2[C@@]12CO[C@@]3(O)[C@@H](O)[C@@H]1C(C)(C)CC[C@@H]2O | 88.5% | 93.3% | 
17 µM | Metabolite_Detected | C=C1C(=O)[C@]23[C@H](OC(=O)CCCC(=O)OCO/N=[N+](\[O-])N4CCCC4)[C@H]1CC[C@H]2[C@@]12CO[C@@]3(O)[C@@H](O)[C@@H]1C(C)(C)CCC2=O | 13.5% | 93.9% | 
10.9 µM |  | C=C1C(=O)[C@]23[C@H](OC(=O)CCCC(=O)OCO/N=[N+](\[O-])N4CCCC4)[C@H]1CC[C@H]2[C@@]12CO[C@@]3(O)[C@@H](O)[C@@H]1C(C)(C)CC[C@@H]2O | 26.1% | 93.4% | 
3.26 µM |  | C=C1C(=O)[C@]23[C@H](OC(=O)CCC(=O)OCO/N=[N+](\[O-])N4CCOCC4)[C@H]1CC[C@H]2[C@@]12CO[C@@]3(O)[C@@H](O)[C@@H]1C(C)(C)CCC2=O | 71.3% | 93.1% | 
9.07 µM |  | C=C1C(=O)[C@]23[C@H](OC(=O)CCC(=O)O)[C@H]1CC[C@H]2[C@@]12CO[C@@]3(O)[C@@H](O)[C@@H]1C(C)(C)CCC2=O |  |  | IC50 [5]: 5.28 µM
1.84 µM | Metabolite_Detected | C=C1C(=O)[C@]23[C@H](OC(=O)CCCC(=O)OCO/N=[N+](\[O-])N4CCOCC4)[C@H]1CC[C@H]2[C@@]12CO[C@@]3(O)[C@@H](O)[C@@H]1C(C)(C)CCC2=O | 87.8% | 93.9% | IC50 [6]: 1.13 µM; IC50 [7]: 2.57 µM; IC50 [8]: 2.46 µM; IC50 [9]: 8.48 µM; Activity [10]: 51.91%; Activity [11]: 68.47%; Activity [12]: 5.1%; Activity [13]: 26.42%; Activity [14]: 66.35%; Activity [15]: 3.66%; Activity [16]: 29.99%; Activity [17]: 58.98%; Activity [18]: 4.8%; Activity [19]: 36.22%; Activity [20]: Dose-dependent effect
0.83 µM |  | COc1cccc2c1C(=O)c1c(O)c3c(c(O)c1C2=O)C[C@@](O)(C(=O)CO)C[C@@H]3O[C@H]1C[C@H](N)[C@H](O)[C@H](C)O1 [DOXORUBICIN HYDROCHLORIDE] |  |  | 
14.6 µM |  | C=C1C(=O)[C@]23[C@H](OC(=O)CCC(=O)OCO/N=[N+](\[O-])N4CCCC4)[C@H]1CC[C@H]2[C@@]12CO[C@@]3(O)[C@@H](O)[C@@H]1C(C)(C)CCC2=O | 24.2% | 93.6% | 
13.3 µM | Metabolite_Detected | C=C1C(=O)[C@]23[C@H](OC(=O)CCC(=O)OCO/N=[N+](\[O-])N4CCCC4)[C@H]1CC[C@H]2[C@@]12CO[C@@]3(O)[C@@H](O)[C@@H]1C(C)(C)CC[C@@H]2O | 15.9% | 93.2% | 

Structure (SMILES) | IC50 [3] | Drug metabolism [4] | inhibition at 1 µM [1] | inhibition at 10 µM [2] | also measured
[O-]/[N+](=N\OCCl)N1CCOCC1 | 24.6 µM |  |  |  | 
